From ChEMBL document CHEMBL4385611, “Difluoromethylene at the γ-Lactam α-Position Improves 11-Deoxy-8-aza-PGE1 Series EP4 Receptor Binding and Activity: 11-Deoxy-10,10-difluoro-8-aza-PGE1 Analog (KMN-159) as a Potent EP4 Agonist” (J Med Chem, 2019)

Experiments:
[1] = target: T1, Prostaglandin E2 receptor EP3 subtype (Homo sapiens, UniProt P43115); assay: Displacement of [3H]PGE2 from human recombinant EP3 receptor expressed in HEK293 cell membranes after 120 mins by liquid scintillation counting method
T1 sequence (P43115 whole entry): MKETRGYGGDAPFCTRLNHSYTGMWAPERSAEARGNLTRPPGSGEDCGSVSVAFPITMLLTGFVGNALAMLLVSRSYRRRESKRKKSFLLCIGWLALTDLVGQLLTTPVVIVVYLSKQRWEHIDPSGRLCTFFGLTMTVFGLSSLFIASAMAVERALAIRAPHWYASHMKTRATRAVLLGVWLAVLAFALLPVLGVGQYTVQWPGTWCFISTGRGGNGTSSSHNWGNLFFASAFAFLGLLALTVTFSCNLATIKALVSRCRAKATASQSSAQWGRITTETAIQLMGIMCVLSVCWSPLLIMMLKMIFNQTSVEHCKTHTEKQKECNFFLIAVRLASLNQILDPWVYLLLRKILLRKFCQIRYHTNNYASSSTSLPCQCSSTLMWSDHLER

[2] = target: T2, Prostaglandin E2 receptor EP4 subtype (Homo sapiens, UniProt P35408); assay: Agonist activity at human EP4 receptor expressed in HEK293T/17 cells assessed as increase in intracellular cAMP level incubated for 30 mins by ELISA; format: functional, cell-based
[3] = target: T2, Prostaglandin E2 receptor EP4 subtype; assay: Agonist activity at human EP4 receptor expressed in HEK293T/17 cells assessed as increase in GalphaS-mediated CREB activation measured after 6 to 24 hrs by SEAP reporter gene-based chemiluminescence assay; format: functional, cell-based
[4] = Chemical stability in PBS buffer at pH 7.4 assessed as compound recovery at 4 degC; format: physicochemical
In short: (§1)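 Compound solution in PBS, pH 7.4, held at 4 °C, tested as plain aqueous solution and after autoclaving. A separate sample was exposed to Co-60 gamma irradiation. Read-out is percent of compound recovered.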

[5] = Apparent permeability across apical to basolateral side in human Caco2 cells at 5 uM after 120 mins by LC-MS/MS analysis; format: ADME, cell-based; conditions: Caco-2
[6] = Apparent permeability across basolateral to apical side in human Caco2 cells at 5 uM after 120 mins by LC-MS/MS analysis; format: ADME, cell-based; conditions: Caco-2
[7] = Apparent permeability across basolateral to apical side in human Caco2 cells assessed as drug recovery at 5 uM after 120 mins by LC-MS/MS analysis; format: ADME, cell-based; conditions: Caco-2, read-out: Drug recovery
[8] = Half-life in human plasma at 1 uM by HPLC-MS/MS analysis; format: ADME, cell-free
[9] = Half-life in human liver microsomes at 0.1 uM by HPLC-MS/MS analysis; format: ADME, Microsome
[10] = Half-life in human hepatocytes at 0.1 uM by HPLC-MS/MS analysis; format: ADME, cell-based, Hepatocyte
[11] = Intrinsic clearance in human hepatocytes at 0.1 uM by HPLC-MS/MS analysis; format: ADME, cell-based, Hepatocyte
Cytochrome P450 2C8 = target: T3, Cytochrome P450 2C8 (Homo sapiens, UniProt P10632); assay: Inhibition of CYP2C8 in human liver microsomes using paclitaxel as substrate at 10 uM after 10 mins by HPLC-MS/MS analysis; format: ADME
T3 sequence (P10632 whole entry): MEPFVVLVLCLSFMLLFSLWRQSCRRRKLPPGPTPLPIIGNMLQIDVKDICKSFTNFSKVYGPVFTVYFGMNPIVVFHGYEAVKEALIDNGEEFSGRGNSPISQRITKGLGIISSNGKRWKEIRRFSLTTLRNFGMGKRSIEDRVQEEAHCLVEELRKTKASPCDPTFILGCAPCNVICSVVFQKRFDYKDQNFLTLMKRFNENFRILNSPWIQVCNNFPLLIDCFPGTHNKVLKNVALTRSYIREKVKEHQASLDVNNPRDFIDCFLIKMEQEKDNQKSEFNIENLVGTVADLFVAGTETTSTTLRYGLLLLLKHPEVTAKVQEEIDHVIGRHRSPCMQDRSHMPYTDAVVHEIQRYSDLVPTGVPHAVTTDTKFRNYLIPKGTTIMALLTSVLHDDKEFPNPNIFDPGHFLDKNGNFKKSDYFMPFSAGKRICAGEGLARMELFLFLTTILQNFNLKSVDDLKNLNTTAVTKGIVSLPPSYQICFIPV

Cytochrome P450 2C9 = Cytochrome P450 2C9 (Homo sapiens, UniProt P11712); assay: Inhibition of CYP2C9 in human liver microsomes using diclofenac as substrate at uM after 10 mins by HPLC-MS/MS analysis; format: ADME
Cytochrome P450 2C19 = Cytochrome P450 2C19 (Homo sapiens, UniProt P33261); assay: Inhibition of CYP2C19 in human liver microsomes using omeprazole as substrate at 10 uM after 10 mins by HPLC-MS/MS analysis; format: ADME
Cytochrome P450 3A [12] = target: T4, Cytochrome P450 3A (Homo sapiens, UniProt P08684+P20815+Q9HB55+P24462); assay: Inhibition of CYP3A in human liver microsomes using midazolam as substrate at 10 uM after 10 mins by HPLC-MS/MS analysis; format: ADME
Cytochrome P450 3A [13] = target: T4, Cytochrome P450 3A; assay: Inhibition of CYP3A in human liver microsomes using testosterone as substrate at 10 uM after 10 mins by HPLC-MS/MS analysis; format: ADME
[14] = Genotoxicity in Salmonella typhimurium TA98 at 0.6 to 100 uM after 96 hrs by photometry analysis; format: toxicity; conditions: salmonella enterica subsp. enterica serovar typhimurium
[15] = Genotoxicity in Salmonella typhimurium TA1535 at 0.6 to 100 uM after 96 hrs by photometry analysis; format: toxicity; conditions: salmonella enterica subsp. enterica serovar typhimurium
[16] = Genotoxicity in Salmonella typhimurium TA1537 at 0.6 to 100 uM after 96 hrs by photometry analysis; format: toxicity; conditions: salmonella enterica subsp. enterica serovar typhimurium
[17] = Mutagenicity in Salmonella typhimurium TA100 after 96 hrs in presence of rat liver S9 fraction by Ames test; format: toxicity, subcellular; conditions: salmonella enterica subsp. enterica serovar typhimurium, s9, 96 h
[18] = Mutagenicity in Salmonella typhimurium TA1535 after 96 hrs in presence of rat liver S9 fraction by Ames test; format: toxicity, subcellular; conditions: salmonella enterica subsp. enterica serovar typhimurium, s9, 96 h
[19] = Mutagenicity in Salmonella typhimurium TA1537 after 96 hrs in presence of rat liver S9 fraction by Ames test; format: toxicity, subcellular; conditions: salmonella enterica subsp. enterica serovar typhimurium, s9, 96 h
[20] = Chemical stability in PBS buffer at pH 7.4 assessed as compound recovery at 4 degC under autoclave condition; format: physicochemical; in short: as §1
[21] = Chemical stability of the compound assessed as drug recovery under Co-60 gamma irradiation condition; format: physicochemical; in short: as §1
[22] = target: Prostaglandin E2 receptor EP2 subtype (Homo sapiens, UniProt P43116); assay: Agonist activity at human EP2 receptor expressed in HEK293T/17 cells assessed as increase in intracellular cAMP level at 10 uM incubated for 30 mins by ELISA relative to control; format: functional, cell-based
[23] = Mutagenicity in Salmonella typhimurium TA98 after 96 hrs in absence of rat liver S9 fraction by Ames test; format: toxicity; conditions: salmonella enterica subsp. enterica serovar typhimurium, s9, 96 h
[24] = Mutagenicity in Salmonella typhimurium TA100 after 96 hrs in absence of rat liver S9 fraction by Ames test; format: toxicity; conditions: salmonella enterica subsp. enterica serovar typhimurium, s9, 96 h
[25] = Mutagenicity in Salmonella typhimurium TA1537 after 96 hrs in absence of rat liver S9 fraction by Ames test; format: toxicity; conditions: salmonella enterica subsp. enterica serovar typhimurium, s9, 96 h
CHO-K1 = assay: Clastogenic activity in CHOK1 cells after 4 hrs in absence of S9 fraction by micronucleus assay; format: toxicity, cell-based, Cricetulus griseus; conditions: chinese hamster, cho-k1, 4 h

T2 sequence (P35408 whole entry): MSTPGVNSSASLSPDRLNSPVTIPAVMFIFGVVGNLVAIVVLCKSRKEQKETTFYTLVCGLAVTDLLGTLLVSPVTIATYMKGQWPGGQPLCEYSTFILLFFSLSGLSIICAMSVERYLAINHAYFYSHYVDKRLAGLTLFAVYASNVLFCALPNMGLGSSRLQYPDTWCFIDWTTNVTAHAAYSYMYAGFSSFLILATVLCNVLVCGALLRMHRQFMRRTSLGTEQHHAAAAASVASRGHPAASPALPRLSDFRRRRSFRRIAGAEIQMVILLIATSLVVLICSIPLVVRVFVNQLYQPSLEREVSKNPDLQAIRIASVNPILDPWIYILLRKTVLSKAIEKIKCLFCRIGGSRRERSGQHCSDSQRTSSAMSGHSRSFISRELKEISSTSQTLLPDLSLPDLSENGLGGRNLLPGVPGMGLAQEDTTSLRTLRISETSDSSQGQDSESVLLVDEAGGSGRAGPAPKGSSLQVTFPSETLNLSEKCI
Sequence of Cytochrome P450 2C9 (P11712 whole entry): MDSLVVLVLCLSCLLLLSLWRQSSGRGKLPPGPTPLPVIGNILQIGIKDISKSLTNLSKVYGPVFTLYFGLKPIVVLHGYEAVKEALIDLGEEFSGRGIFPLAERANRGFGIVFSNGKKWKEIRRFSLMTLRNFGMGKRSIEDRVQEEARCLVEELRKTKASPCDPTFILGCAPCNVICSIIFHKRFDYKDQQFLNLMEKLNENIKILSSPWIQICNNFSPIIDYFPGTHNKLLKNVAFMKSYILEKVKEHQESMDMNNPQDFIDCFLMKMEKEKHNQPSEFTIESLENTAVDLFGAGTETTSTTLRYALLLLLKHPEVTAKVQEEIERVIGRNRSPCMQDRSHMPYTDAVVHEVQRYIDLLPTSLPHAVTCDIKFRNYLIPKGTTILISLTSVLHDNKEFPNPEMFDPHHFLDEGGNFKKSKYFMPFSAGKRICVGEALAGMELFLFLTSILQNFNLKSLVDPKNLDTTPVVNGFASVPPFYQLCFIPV
Sequence of Cytochrome P450 2C19 (P33261 whole entry): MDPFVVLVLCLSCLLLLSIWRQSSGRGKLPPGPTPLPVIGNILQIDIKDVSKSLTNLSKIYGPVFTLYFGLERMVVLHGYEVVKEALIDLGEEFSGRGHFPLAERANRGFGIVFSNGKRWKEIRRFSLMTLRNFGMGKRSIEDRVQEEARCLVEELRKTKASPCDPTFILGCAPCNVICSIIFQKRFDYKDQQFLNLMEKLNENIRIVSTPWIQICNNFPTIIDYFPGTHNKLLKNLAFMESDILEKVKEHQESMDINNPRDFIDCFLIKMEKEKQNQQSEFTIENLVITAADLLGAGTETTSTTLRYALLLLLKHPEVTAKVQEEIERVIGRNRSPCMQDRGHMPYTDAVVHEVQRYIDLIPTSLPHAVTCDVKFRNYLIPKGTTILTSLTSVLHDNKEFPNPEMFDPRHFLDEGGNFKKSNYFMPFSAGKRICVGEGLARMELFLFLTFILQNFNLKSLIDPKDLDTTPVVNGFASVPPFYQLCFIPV
Sequence of Prostaglandin E2 receptor EP2 subtype (P43116 whole entry): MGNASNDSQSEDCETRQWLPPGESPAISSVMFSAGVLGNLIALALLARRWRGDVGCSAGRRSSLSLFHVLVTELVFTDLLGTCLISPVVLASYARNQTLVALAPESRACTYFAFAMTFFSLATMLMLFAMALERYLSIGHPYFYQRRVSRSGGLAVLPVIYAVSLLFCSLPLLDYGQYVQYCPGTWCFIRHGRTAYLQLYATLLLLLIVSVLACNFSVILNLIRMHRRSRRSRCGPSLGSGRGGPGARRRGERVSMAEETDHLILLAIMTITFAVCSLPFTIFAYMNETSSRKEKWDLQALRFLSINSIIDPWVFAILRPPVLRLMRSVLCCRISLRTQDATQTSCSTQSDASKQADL

Ki [1] [nM] | EC50 [2] [nM] | EC50 [3] [nM] | Papp A→B at 2 h, 5 µM [5] [×10⁻⁶ cm/s] | Papp B→A at 2 h, 5 µM [6] [×10⁻⁶ cm/s] | recovery at 2 h, 5 µM [7] [%] | half-life at 1 µM [8] [h] | half-life at 0.1 µM [9] [h] | half-life at 0.1 µM [10] [h] | CLH [11] [µL/min/10^6 cells] | inhibition (INH) (Cytochrome P450 2C8) | inhibition (INH) (Cytochrome P450 2C9) | inhibition (INH) (Cytochrome P450 2C19) | inhibition (INH) (Cytochrome P450 3A [12]) | inhibition (INH) (Cytochrome P450 3A [13]) | SMILES | Activity [14] | Activity [15] | Activity [16] | Activity [17] | Activity [18] | also measured
258 | 2.63 | 0.088 | 9.93 | 14.5 | 93 | > 2 | > 1 | > 2 | < 8.2 | Not Active | Not Active | Not Active | Not Active | Not Active | CCC#CC[C@H](C)[C@H](O)/C=C/[C@H]1CC(F)(F)C(=O)N1CCCCCCC(=O)O | Non-Toxic | Non-Toxic | Non-Toxic | Non-Toxic | Non-Toxic | Drug recovery [4]: 100%; Activity [19]: Non-Toxic; Drug recovery [20]: 100%; Drug recovery [21]: 95%; Activity [22]: < 50%; Activity [23]: Non-Toxic; Activity [24]: Non-Toxic; Activity [25]: Non-Toxic; Activity (CHO-K1): Non-Toxic
880 | 19.9 | 0.476 | 6.38 | 10.1 | 97 | 1.93 | > 1 | > 2 | < 8.2 | Not Active | Not Active | Not Active | Not Active | Not Active | CCC#CC[C@H](C)[C@H](O)/C=C/[C@H]1CCC(=O)N1CCCCCCC(=O)O | Non-Toxic | Non-Toxic | Non-Toxic | Non-Toxic | Non-Toxic | Activity [19]: Non-Toxic; Activity [22]: < 50%; Activity [23]: Non-Toxic; Activity [24]: Non-Toxic; Activity [25]: Non-Toxic; Activity (CHO-K1): Non-Toxic
